# Most compounds without a hit are left out; they make up all but 2.6% or so of the library.
# T cruzi inh – inhibitors of intracellular T. cruzi growth, primary screen, luminescence, NIH3T3 host cells. T. cruzi beta-gal in NIH3T3, 90 h. inhibition, % (concentration not given with the values). 300,000 compounds, 1.4% hits;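 active = mean inhibition across valid replicates above about 55%, limit read from the data; inconclusive = mean below that limit but half or more replicates reach it; inactive = mean below it, under half of replicates reach it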;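 note: signal also drops with host cell toxicity which is not excluded here; 0% = plate median of DMSO wells and 100% = zero luminescence signal; higher percent means less beta-gal luminescence so fewer parasites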
#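 Test system: β-gal T. cruzi (Tulahuen C4) inside NIH/3T3 cells / Quantity: 5,000 cells/well / Measured by: luminescence from GalScreen with 0.05% NP40, read after 60 min / Medium: DMEM plus 2% FBS / Measure: parasite load inhibition, % / Reagent: Tulahuen C4 trypomastigotes, 5000/well / Schedule: co-culture of at least 90 h after 3 h attachment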
# PolyA inhibitor – polyadenylation inhibitors in yeast reporter cells, primary screen, luminescence, S. cerevisiae | S. cerevisiae SKY197-pL101 polyadenylation reporter, beta-gal luminescence; efflux-impaired pdr1/pdr3 knockout yeast; score 100 = 6 SD above DMSO | activity score, % at 12 µM | 300,000 compounds, 0.02% hits | AID 1875, 2009;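 active = lowest replicate activity score at least 50, where 100 means six control SD above control mean; inconclusive = lowest score under 50 but half or more replicates reach 50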;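 note: yeast exposed to compound for 9 h at 30 °C; higher score means more reporter readthrough which indicates perturbed polyadenylation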
# CHT PAM – CHT positive allosteric modulators, primary screen, cell-based, membrane potential dye, choline EC20. High affinity choline transporter 1 (Homo sapiens), Q9GZV3. CHT-expressing cells; active compounds read high; LV-AA mutant CHT in HEK293 cells. B-score at 10 µM. 310,000 compounds, 0.49% hits;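 active = initial fluorescence not abnormally high and integrated response B-score, plate-corrected, over 3 SD above library mean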
# Target sequence (Q9GZV3 whole entry, looked up): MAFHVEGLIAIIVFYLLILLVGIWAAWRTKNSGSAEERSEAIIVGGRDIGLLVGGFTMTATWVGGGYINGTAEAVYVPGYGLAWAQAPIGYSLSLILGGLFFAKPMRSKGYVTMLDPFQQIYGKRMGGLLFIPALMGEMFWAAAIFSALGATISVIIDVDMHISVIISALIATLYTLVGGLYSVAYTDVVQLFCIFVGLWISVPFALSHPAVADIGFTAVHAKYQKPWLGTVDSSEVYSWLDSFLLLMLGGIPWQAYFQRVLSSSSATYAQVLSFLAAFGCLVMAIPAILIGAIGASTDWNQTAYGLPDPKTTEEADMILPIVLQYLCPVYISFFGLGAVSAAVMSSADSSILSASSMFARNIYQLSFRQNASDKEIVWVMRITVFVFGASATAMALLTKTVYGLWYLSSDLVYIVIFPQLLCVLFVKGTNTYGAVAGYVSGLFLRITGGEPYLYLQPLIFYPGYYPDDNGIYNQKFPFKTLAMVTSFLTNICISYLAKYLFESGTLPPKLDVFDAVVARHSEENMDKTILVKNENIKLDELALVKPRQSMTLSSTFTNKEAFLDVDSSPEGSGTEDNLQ
# CHT block – inhibitors of human choline transporter CHT. High affinity choline transporter 1 (Homo sapiens), Q9GZV3. CHT-expressing cells, membrane potential dye, choline response; active compounds read low. B-score at 10 µM. 310,000 compounds, 0.86% hits. AID 488975, 2010;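 active = B-score over 3 SD under the library average, and starting fluorescence ratio not unusually high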;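 note: choline stimulus applied at its EC90 after an EC20 pre-addition; B-score computed on integrated fluorescence ratio after choline addition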
# Active calls of the source: *; i = inactive; ? = inconclusive; . = no result given; ! = repeats disagree.
SMILES,T cruzi inh,PolyA inhibitor,CHT PAM,CHT block
Cc1cc(C)c2c(N)c(C(=O)c3ccccc3)sc2n1,66*,2,i,i
CCC(NC(=S)NCc1ccc(F)cc1)c1ccc(C)cc1 (stereo not given),-17,-8,i,i
Cc1[nH]c2ccccc2c1/C=N/Nc1ccccc1[N+](=O)[O-],62*,-38,i,i
Cc1cc(C)c2sc(NNC(=O)c3ccc(S(=O)(=O)N4CCc5ccccc5C4)cc3)nc2c1,59*,6,i,i
CC(Oc1ccc(Br)cc1Br)C(=O)Nc1cccnc1Cl (stereo not given),.,.,i,i
CC1(C)CC(N2CCCC2)=CC(=[N+]2CCCCC2)C1,?,7,i,i
Cc1cc(C)c(CSc2ncc(-c3ccc([N+](=O)[O-])cc3)[nH]2)c(C)c1,58*,-18,i,i
CC(=O)C1=C(C)NC(SCC(=O)c2ccc(Cl)cc2Cl)=C(C#N)C1c1ccco1 (stereo not given),66*,-2,i,i
CN1C(=O)/C(=C\c2ccccc2F)Sc2ccc(C(=O)NC3CCN(Cc4ccccc4)CC3)cc21,61*,-21,i,i
Cc1cc(/C=C2/SC(=S)N(c3ccc([N+](=O)[O-])cc3)C2=O)c(C)n1-c1cccnc1,59*,-9,i,i
Cc1nc(NCCN2CCOCC2)c2oc3ccccc3c2n1,-7,-6,i,i
CC(C)c1ccc(NC2CCCN(C(=O)CN3CCCC3=O)C2)cc1 (stereo not given),16,17,i,i
CCCCc1ccc(/C(C)=N/Nc2cc(N3CCOCC3)nc(C)n2)cc1,62*,3,i,i
COc1ccc(C2c3[nH]c4ccccc4c3CCN2CCCn2cccn2)c(F)c1 (stereo not given),15,-6,i,i
CCCn1c(N)c(N(CCOC)C(=O)c2ccc(-c3ccc(Cl)cc3)o2)c(=O)[nH]c1=O,-3,-17,i,i
Cc1nc2nc(C)c(NS(=O)(=O)c3ccc4c(c3)CCCC4)c(=O)n2[nH]1,-14,-4,i,i
Cc1nc(NC(=O)c2cc3ccccc3o2)ccc1Br,8,-7,i,i
FC(F)(F)COc1nc(N/N=C/c2cccnc2)nc(N2CCCCC2c2ccccn2)n1 (stereo not given),59*,2,i,i
O=C(CN1C(=O)c2ccccc2C1=O)Nc1ccc(S(=O)(=O)N2CCOCC2)cc1,1,1,i,i
O=C(N/N=C/c1cc2ccccc2nc1Cl)[C@H]1C[C@@H]1c1ccccc1,23,1,i,i
COc1cc2c(cc1OC)C(c1ccc(Br)cc1)NCC2 (stereo not given),57*,3,i,i
CCCN(Cc1nnc(-c2ccccc2Cl)o1)C(=O)c1cc([N+](=O)[O-])cc([N+](=O)[O-])c1,68*,-21,i,i
Cc1cccc(OCCSc2nc3ccccc3n2CCC(=O)O)c1,-3,3,i,i
Cn1c(SCc2nc(-c3ccc(Br)cc3)no2)nnc1-c1ccco1,18,-11,i,i
CCCCCC(=O)Nc1cccc(C2=NOC3(C2)C[C@@H](C(N)=O)N(C(=O)c2ccc(Cl)cc2)C3)c1 (stereo not given in full),60*,31,i,i
SMILES,T cruzi inh,PolyA inhibitor,CHT PAM,CHT block
O=C(Nc1cccc(S(=O)(=O)N2CCOCC2)c1)c1cc([N+](=O)[O-])ccc1N1CCOCC1,1,-5,i,i
COc1ccc(CN2CCCC(CO)(Cc3ccc(F)cc3)C2)cc1C (stereo not given),58*,-1,i,i
Oc1ccccc1/C=N/Nc1cc(N2CCCC2)nc(N2CCCC2)n1,57*,-16,i,i
CCO[C@@H]1OC(C(=O)N2CCN(Cc3ccc4c(c3)OCO4)CC2)=C[C@H](C2CCCCC2)[C@H]1CCCO,72*,16,i,i
Cc1ccc(NC(=O)c2ccccc2)cc1OC(=O)c1ccccc1,4,-5,i,i
O=C(N/N=C/c1ccc([N+](=O)[O-])o1)c1ccccc1-n1cccc1,67*,-10,i,i
COc1ccc2[nH]c(C(=O)O)c(CCNC(=O)/C=C/c3ccc(O)c(OC)c3)c2c1,-11,-2,i,i
Cc1ccc(-n2ncc(Br)c(Br)c2=O)cc1,75*,-41,.,.
COC(=O)C1=CN(c2cc(C)cc(C)c2)C=C(C(=O)OC)C1c1cccc(F)c1,55*,27,i,i
Cn1c(=O)c2c(nc(N3CCOCC3)n2CCc2ccccc2)n(C)c1=O,-5,-8,i,i
CCOc1ccc2nc(NC(=O)C3CCN(c4cnccn4)CC3)sc2c1,61*,-26,i,i
CCC1(c2ccc(F)cc2)NC(=O)N(CC(=O)Nc2ccc(S(N)(=O)=O)cc2)C1=O (stereo not given),3,17,i,i
COc1ccc2nc(C)c3c(c2c1)OC(C)C3 (stereo not given),-8,5,i,i
O=C(COc1ccc(F)cc1Cl)Nc1cc(S(=O)(=O)N2CCOCC2)ccc1N1CCCCC1,63*,-4,i,i
CN(C)c1ccc(NC(=S)NC23CC4CC(CC(C4)C2)C3)cc1,27,11,i,i
O=C(NC1CCCC1)C1CCN(C(=O)c2ccccc2Cl)CC1,-9,-14,i,i
Cc1cc(C)c2nc(N3CCCC(C(=O)NCCCN4CCOCC4)C3)sc2c1 (stereo not given),5,43,i,i
COc1cc(C(CCN2CCCC(C)C2)c2c(OC)cc(OC)c3c2OC(=O)CC3c2ccc(N(C)C)cc2)cc(OC)c1OC (stereo not given),11,-15,i,-5.1*
CN1/C(=C\C(=O)C[n+]2ccc3ccccc3c2)C(C)(C)c2ccccc21,61*,-7,.,.
CCn1cnc2cc(NCc3ccc(Cl)cc3)ccc21,-8,5,i,i
Cc1ccccc1NC(=S)N1CCN(c2ccccc2Cl)CC1,12,2,i,i
CCN(C(=O)c1cc2c(=O)[nH]c3ccc(C)cc3c2s1)c1ccccc1C,56*,-4,i,i
CCC(C)C(=O)Nc1nc(C)c(-c2csc(Nc3ccc(Cl)cc3)n2)s1 (stereo not given),58*,10,i,i
O=C(CCCCCn1c(=S)[nH]c2ccc(N3CCOCC3)cc2c1=O)NC1CCN(Cc2ccccc2)CC1,65*,3,i,i
Cc1ncc(CN2CCCC(CCC(=O)NCc3ccc(F)c(F)c3)C2)s1 (stereo not given),61*,11,i,i
SMILES,T cruzi inh,PolyA inhibitor,CHT PAM,CHT block
CCOC(=O)c1nc2cc3n(c(C)c-2c1C)C(C)C(C)=C3C (stereo not given),.,.,i,i
O=C(c1nnsc1S(=O)c1ccc(Cl)cc1)N1CCOCC1 (stereo not given),63*,4,.,.
CCOc1ccc(CCNC(=O)CN2C(=O)CCSc3ccccc32)cc1OCC,5,67*,i,i
COc1cc(NC(=O)CN2CCN(c3ccccc3F)CC2)cc(OC)c1,.,.,i,i
CCOCCCNCC(O)c1ccccc1 (stereo not given),-13,15,i,i
CCCCCc1ccc(C2=NNC(=O)CC2)cc1,-3,-12,i,i
